The values that follow come from ChEMBL document CHEMBL1148736, “N-Acylthiadiazolines, a new class of liver X receptor agonists with selectivity for LXRbeta” (J Med Chem, 2007).

SMILES strings stand for the structures. Calls of active or inactive are those of the source. The calls are words filed in the database; no cut-off is given here.

The nature of data set [1]: Half life in C57BL/6 mouse at 20 mg/kg, po. Details: dose 20 mg/kg, route oral. As to conditions: in vivo. The class given is ADME, organism-based. A digest of the protocol:
(§1)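 Mouse PK study, IV and PO; compound formulated at 2.5 mg/mL in PEG300/Tween 80 (4:1). IV dose 5 mpk (AUC, Cmax, clearance, Vss); oral dose 20 mpk (AUC, Cmax, bioavailability, t1/2).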

Data set [2] is described as follows: Cmax in C57BL/6 mouse at 5 mg/kg, iv. The class given is ADME, organism-based. Details: dose 5 mg/kg, route intravenous. As to conditions: in vivo. An outline of the steps:
as §1

For data set [3], the target named is T1, Oxysterols receptor LXR-alpha (Homo sapiens, UniProt Q13133).
T1 sequence (Q13133 whole entry): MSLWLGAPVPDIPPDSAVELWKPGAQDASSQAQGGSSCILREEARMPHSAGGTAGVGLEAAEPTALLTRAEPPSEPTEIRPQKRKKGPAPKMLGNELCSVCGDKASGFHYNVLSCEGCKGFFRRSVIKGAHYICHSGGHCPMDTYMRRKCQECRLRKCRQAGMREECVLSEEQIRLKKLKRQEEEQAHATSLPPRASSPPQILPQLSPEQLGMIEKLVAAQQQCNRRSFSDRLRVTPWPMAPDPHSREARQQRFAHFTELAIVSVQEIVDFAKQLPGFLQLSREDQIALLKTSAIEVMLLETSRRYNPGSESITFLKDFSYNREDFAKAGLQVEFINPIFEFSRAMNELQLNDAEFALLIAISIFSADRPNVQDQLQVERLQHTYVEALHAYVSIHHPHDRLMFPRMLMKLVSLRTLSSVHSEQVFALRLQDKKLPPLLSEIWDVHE
The experiment in a line: Agonist activity at GAL-linked human LXRalpha expressed in THP1 cells assessed as stimulation of coactivator recruitment by FRET assay. The class given is functional. An outline of the steps:
(§2)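 Cell-free TR-FRET coactivator recruitment: 20 nM His-tagged hLXRα or hLXRβ, 300 nM biotinylated SRC-1 peptide, Eu-anti-His antibody, APC-streptavidin. 12-point curves from 20 µM; 1 h at 37 °C. Duplicate. %E = maximal coactivator recruitment relative to reference dual agonist in same experiment.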

A short description of data set [4]: Volume of distribution at steady state in C57BL/6 mouse at 5 mg/kg, iv. Details: dose 5 mg/kg, route intravenous. As to conditions: in vivo, read-out: Vss. The class given is ADME, organism-based. An outline of the steps:
as §1

The test system of data set [5] is THP-1. As to the kind of experiment: Increase in ABCA1 gene expression in THP1 cells at 1 uM relative to GW-3965. The class given is functional, Homo sapiens. A digest of the protocol: (§3)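 THP-1 cells differentiated with 40 ng/mL PMA for 1 day, then switched to RPMI with 2% lipoprotein-deficient FBS. Compound added 6 h later at 1 or 10 µM in DMSO, incubated 24 h. ABCA1 mRNA by one-step TaqMan qRT-PCR, triplicate, multiplexed with 36B4; fold induction vs DMSO, expressed relative to reference dual agonist.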

Data set [6] concerns Liver. The experiment in a line: Effect on SREBP1c gene expression in C57BL/6 mouse liver. The data set is classed as functional, tissue-based. An outline of the steps:
(§4)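 Male C57BL/6 mice, 10 weeks old, chow-fed, gavaged daily with vehicle or compound (20–200 mpk) for 3 days. Fasted overnight before the last dose; killed 3 h later. Tissue RNA analysed by TaqMan qRT-PCR.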

Data set [7] can be described thus: AUC in C57BL/6 mouse at 5 mg/kg, iv. The class given is ADME, organism-based. Set-up: dose 5 mg/kg, route intravenous. As to conditions: plasma. An outline of the steps: as §1
A short description of data set [8]: AUC in C57BL/6 mouse at 20 mg/kg, po. As to conditions: plasma. The data set is classed as ADME, organism-based. Set-up: dose 20 mg/kg, route oral. A digest of the protocol:
as §1

Data set [9] addresses T2, Oxysterols receptor LXR-beta (Homo sapiens) (UniProt P55055).
T2 sequence (whole entry): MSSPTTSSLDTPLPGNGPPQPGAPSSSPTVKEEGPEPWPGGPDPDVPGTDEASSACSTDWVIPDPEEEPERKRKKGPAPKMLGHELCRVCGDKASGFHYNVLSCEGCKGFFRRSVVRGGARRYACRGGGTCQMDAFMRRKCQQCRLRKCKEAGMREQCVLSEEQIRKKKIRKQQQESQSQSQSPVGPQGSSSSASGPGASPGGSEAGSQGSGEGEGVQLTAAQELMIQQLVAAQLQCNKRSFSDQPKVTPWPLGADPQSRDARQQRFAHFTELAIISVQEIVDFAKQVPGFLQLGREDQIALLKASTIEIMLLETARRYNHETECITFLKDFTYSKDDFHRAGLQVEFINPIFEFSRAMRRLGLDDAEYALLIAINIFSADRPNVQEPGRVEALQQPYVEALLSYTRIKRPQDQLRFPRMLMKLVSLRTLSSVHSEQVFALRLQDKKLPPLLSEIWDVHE
The experiment in a line: Agonist activity at GAL-linked human LXRbeta expressed in THP1 cells assessed as stimulation of co-activator recruitment by FRET assay relative to GW-3965. The data set is classed as functional. A digest of the protocol: as §2

Data set [10] addresses T3, Oxysterols receptor LXR-beta (Homo sapiens, UniProt P55055).
T3 sequence (P55055 whole entry): T2 sequence (whole entry)
The experiment in a line: Agonist activity at GAL-linked human LXRbeta expressed in THP1 cells assessed as stimulation of co-activator recruitment by FRET assay. The class given is functional. A digest of the protocol:
as §2

Data set [11] relates to THP-1. The experiment in a line: Increase in ABCA1 gene expression in THP1 cells at 10 uM relative to GW-3965. The class given is functional, Homo sapiens. An outline of the steps:
as §3

The test system of data set [12] is Liver. As to the kind of experiment: Effect on ABCA1 gene expression in C57BL/6 mouse liver. The data set is classed as functional, tissue-based. An outline of the steps: as §4
A short description of data set [13]: Clearance in C57BL/6 mouse at 5 mg/kg, iv. The data set is classed as ADME, organism-based. Details: dose 5 mg/kg, route intravenous. As to conditions: in vivo. A digest of the protocol:
as §1

Data set [14] is described as follows: Bioavailability in C57BL/6 mouse at 20 mg/kg, po. The class given is ADME, organism-based. As to conditions: in vivo. A digest of the protocol: as §1
Data set [15] deals with T4, Oxysterols receptor LXR-alpha (Homo sapiens) (UniProt Q13133).
T4 sequence (whole entry): T1 sequence (Q13133 whole entry)
As to the kind of experiment: Agonist activity at GAL-linked human LXRalpha expressed in THP1 cells assessed as stimulation of co-activator recruitment by FRET assay relative to GW-3965. The data set is classed as functional. An outline of the steps:
as §2

Data set [16] in a line: Cmax in C57BL/6 mouse at 20 mg/kg, po. The data set is classed as ADME, organism-based. Set-up: dose 20 mg/kg, route oral. As to conditions: in vivo. A digest of the protocol: as §1
Data set [17] deals with Hepatocyte. As to the kind of experiment: Induction on FAS gene expression in human primary hepatocytes at 1 uM. The data set is classed as functional, cell-based. An outline of the steps: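 Primary human hepatocytes treated with 1 µM compound; FAS mRNA measured by TaqMan-based qRT-PCR.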
The target in data set [18] is T1, Oxysterols receptor LXR-alpha. The experiment in a line: Activity at human LXRalpha by Gal4 transactivation assay. A digest of the protocol: (§5)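 GAL4 DBD fused to hLXRα or hLXRβ LBD in pcDNA3, co-transfected into HepG2 with luciferase reporter. Cells in DMEM with 10% lipoprotein-deficient FBS, 7.5 µM lovastatin, 100 µM mevalonic acid. Ligand added 24 h post-transfection as 11-point curves from 10 µM; luciferase read after 16 h. Run in quadruplicate. %E = max fold induction vs max fold induction of reference dual agonist in same experiment.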

Data set [19] deals with T4, Oxysterols receptor LXR-alpha (Homo sapiens). The experiment in a line: Displacement of [3H]T-0901317 from GAL-linked human LXRalpha expressed in THP1 cells at 20 uM by SPA relative to GW-3965. The class given is cell-based. As to conditions: THP-1. A digest of the protocol: (§6)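 Scintillation proximity displacement with His-tagged hLXRα or hLXRβ LBD (200 ng/well) and 30 nM [3H]T0901317. Beads 0.2 mg/well in phosphate buffer with EDTA, NaCl, DTT, CHAPS, 10% glycerol. 12-point curves from 20 µM; shaken 3 h at room temperature. No-competitor wells = 100% binding; nonspecific binding without protein. Efficacy = maximal displacement relative to reference dual agonist.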

Data set [20] concerns the target T3, Oxysterols receptor LXR-beta. As to the kind of experiment: Activity at human LXRbeta by Gal4 transactivation assay. A digest of the protocol:
as §5

Data set [21] deals with T2, Oxysterols receptor LXR-beta (Homo sapiens). As to the kind of experiment: Displacement of [3H]T-0901317 from GAL-linked human LXRbeta expressed in THP1 cells at 20 uM by SPA relative to GW-3965. To be noted: THP-1. The data set is classed as cell-based. An outline of the steps: as §6
For data set [22] the target is unchanged. The experiment in a line: Activity at human LXRbeta by Gal4 transactivation assay relative to GW-3965. A digest of the protocol: as §5
Data set [23] deals with T4, Oxysterols receptor LXR-alpha (Homo sapiens). The experiment in a line: Activity at human LXRalpha by Gal4 transactivation assay relative to GW-3965. An outline of the steps:
as §5

Data set [24] deals with Macrophage. The experiment in a line: Induction of APO-AI-dependent cholesterol efflux in mouse macrophages. The class given is functional, cell-based. An outline of the steps:
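Peritoneal macrophages labelled 24 h with [3H]cholesterol (1.0 µCi/mL) plus ACAT inhibitor 58-035 (2 µg/mL), with compound. Then 2–4 h equilibration in label-free medium with compound. Efflux for 4 h into DMEM/0.2% BSA with or without apoAI (15 µg/mL). apoAI-dependent efflux = medium radioactivity as % of total cell plus medium. Triplicate.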

As to `COc1cccc(C2SC(c3ccc(F)cc3)=NN2C(=O)c2c(F)cc(F)cc2F)c1OC` (configuration not stated), in data set [1], the half-life is 4.5 h. Further, the values for the Cmax in data set [2] and in [16] were 70.9 µM and 6.9 µM, respectively. Also, the EC50 was found to be 1400 nM in data set [3] and 76 nM in [10]. For the same molecule, in data set [4], the Vd worked out at 0.44 L/kg. Besides, the Activity was 42% in data set [5] and 53% in data set [11]. In addition, the outcome in data set [6] and in data set [12] was inactive. In addition, the AUC is 35700 ng·h/mL in [7] and 16800 ng·h/mL in data set [8]. The Efficacy in [9] is 98%; in data set [15] it was 62%. The molecule also showed a clearance in data set [13] of 2.26 mL/min/kg. Moreover, the bioavailability in data set [14] turned out to be 11%.
In the case of `O=C(O)Cc1cccc(OCCCN(Cc2cccc(C(F)(F)F)c2Cl)CC(c2ccccc2)c2ccccc2)c1`, the outcome in data set [17] was Active. Also, the EC50 amounted to 66 nM in data set [18], 4 nM in data set [20], 97 nM in [3] and 27 nM in [10]. Also, the Efficacy in [19], in data set [21], in data set [22], in [23], in data set [9] and in data set [15] was 100% in each case. In addition, the Activity in data set [5] and in data set [11] was 100% throughout.
Regarding `COc1cccc([C@H]2SC(c3ccc(Cl)cc3)=NN2C(=O)c2c(F)cc(F)cc2F)c1OC`, the EC50 in [18] came out at 346 nM; in [20], 63 nM; in data set [3], 1600 nM; in data set [10], 67 nM. Also, the Efficacy turned out to be 80% in data set [19]; 100% in data set [21]; 98% in data set [22]; 41% in data set [23]; 94% in data set [9]; 64% in data set [15]. Further, the results for the Activity in data set [5] and in [11] were 39% and 60%, respectively. The result in [24] was Active.
